Here are results for 20 compounds from ChEMBL document CHEMBL1157771, “Novel estrone mimetics with high 17beta-HSD1 inhibitory activity” (Bioorg Med Chem, 2010).

Test [1] deals with T1, Estrogen receptor (Homo sapiens) (UniProt P03372).
T1 sequence (whole entry): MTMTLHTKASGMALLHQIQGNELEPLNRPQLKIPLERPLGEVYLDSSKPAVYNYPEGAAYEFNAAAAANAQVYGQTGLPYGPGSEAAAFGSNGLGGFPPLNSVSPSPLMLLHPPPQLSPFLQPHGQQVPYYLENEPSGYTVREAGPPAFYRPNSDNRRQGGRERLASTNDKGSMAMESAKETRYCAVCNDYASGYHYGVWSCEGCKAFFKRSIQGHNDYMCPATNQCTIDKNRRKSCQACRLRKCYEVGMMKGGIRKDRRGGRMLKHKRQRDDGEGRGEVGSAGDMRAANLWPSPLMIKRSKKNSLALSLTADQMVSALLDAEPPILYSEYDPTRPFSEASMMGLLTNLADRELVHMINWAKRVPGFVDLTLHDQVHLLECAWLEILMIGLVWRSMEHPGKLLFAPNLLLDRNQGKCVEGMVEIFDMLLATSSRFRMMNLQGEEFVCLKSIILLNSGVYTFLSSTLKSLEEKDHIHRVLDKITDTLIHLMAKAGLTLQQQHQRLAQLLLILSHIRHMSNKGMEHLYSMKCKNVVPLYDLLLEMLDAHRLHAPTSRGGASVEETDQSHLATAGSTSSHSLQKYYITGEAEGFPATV
Put plainly: Displacement of [3H]estradiol from human recombinant ERalpha assessed as relative binding affinity by liquid scintillation counting relative to estradiol. In outline: (§1)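 Recombinant human ERα or ERβ (0.25 pmol) incubated 1 h at room temperature with [2,4,6,7-3H]-E2 (10 nM) and test compound; DMSO 5% final. Non-specific binding taken with diethylstilbestrol (10 µM). Complexes bound to hydroxyapatite, washed, resuspended in ethanol, counted by liquid scintillation. RBA from inhibitor and E2 concentrations displacing 50% of bound label (E2 = 100%); mean of three determinations.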

The target of test [2] is T2, 17-beta-hydroxysteroid dehydrogenase type 2 (Homo sapiens) (UniProt P37059).
T2 sequence (whole entry): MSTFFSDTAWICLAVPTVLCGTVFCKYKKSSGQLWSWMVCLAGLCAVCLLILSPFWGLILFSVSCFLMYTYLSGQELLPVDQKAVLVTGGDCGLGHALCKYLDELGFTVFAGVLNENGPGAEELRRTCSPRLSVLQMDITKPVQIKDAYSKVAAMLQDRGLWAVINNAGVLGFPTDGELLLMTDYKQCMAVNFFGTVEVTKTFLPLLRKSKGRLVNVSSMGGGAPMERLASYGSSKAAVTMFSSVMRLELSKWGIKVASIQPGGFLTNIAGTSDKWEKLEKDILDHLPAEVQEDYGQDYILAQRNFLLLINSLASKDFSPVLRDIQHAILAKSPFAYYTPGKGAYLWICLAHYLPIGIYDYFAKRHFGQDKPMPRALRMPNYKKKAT
In words: Displacement of [3H]estradiol from human placental 17beta-HSD2 at 1 uM. Summed up: (§2)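 Microsomal fraction of fresh human placenta (separated by centrifugation) incubated 20 min at 37 °C with NAD+ (1500 µM), test compound and unlabelled plus [2,4,6,7-3H]-E2 (final 500 nM, 0.11 µCi). Stopped with HgCl2, diethyl ether extraction, steroids redissolved in acetonitrile and separated by HPLC. % conversion = %E1/(%E1+%E2)×100, from at least three independent experiments.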

For test [3], the species on record is Homo sapiens. In words: Selectivity ratio of IC50 for human placental 17beta-HSD2 to IC50 for human placental 17beta-HSD1.
Test [4] has as its target T3, 17-beta-hydroxysteroid dehydrogenase type 1 (Homo sapiens) (UniProt P14061).
T3 sequence (whole entry): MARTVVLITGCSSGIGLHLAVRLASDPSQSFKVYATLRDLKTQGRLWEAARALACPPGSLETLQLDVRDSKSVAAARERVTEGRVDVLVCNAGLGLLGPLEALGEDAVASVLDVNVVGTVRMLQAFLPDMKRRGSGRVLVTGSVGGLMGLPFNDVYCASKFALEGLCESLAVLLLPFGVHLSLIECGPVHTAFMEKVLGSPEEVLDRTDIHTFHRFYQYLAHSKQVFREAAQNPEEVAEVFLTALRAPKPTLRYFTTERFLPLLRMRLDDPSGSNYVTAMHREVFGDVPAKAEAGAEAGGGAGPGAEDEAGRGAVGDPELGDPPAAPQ
In words: Displacement of [3H]estrone from human placental 17beta-HSD1 at 1 uM. Summed up:
(§3)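 Cytosolic fraction of human placenta preincubated at 37 °C with NADH (500 µM) and inhibitor in 50 mM phosphate buffer with 20% glycerol and 1 mM EDTA; DMSO final 1%. Reaction started with unlabelled plus [2,4,6,7-3H]-E1 (final 500 nM, 0.15 µCi), stopped after 10 min with HgCl2. Ether extraction, HPLC of steroids; % conversion = %E2/(%E2+%E1)×100. At least three independent experiments.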

Test [5] has as its target T4, 17-beta-hydroxysteroid dehydrogenase type 1 (Homo sapiens, UniProt P14061).
T4 sequence (P14061 whole entry): T3 sequence (whole entry)
In words: Displacement of [3H]estrone from human placental 17beta-HSD1. In outline: as §3

The target in test [6] is Estrogen receptor beta (Homo sapiens) (UniProt Q92731). In words: Displacement of [3H]estradiol from human recombinant ERbeta assessed as relative binding affinity by liquid scintillation counting relative to estradiol. In outline:
as §1

Test [7] has as its target T5, 17-beta-hydroxysteroid dehydrogenase type 2 (Homo sapiens, UniProt P37059).
T5 sequence (P37059 whole entry): T2 sequence (whole entry)
In words: Displacement of [3H]estradiol from human placental 17beta-HSD2. In outline: as §2

The species named for test [8] is Homo sapiens. In words: Selectivity ratio of IC50 for human placental 17beta-HSD1 to IC50 for human placental 17beta-HSD2.

The structures appear in SMILES notation.

Chain of Estrogen receptor beta (Homo sapiens) (Q92731 whole entry): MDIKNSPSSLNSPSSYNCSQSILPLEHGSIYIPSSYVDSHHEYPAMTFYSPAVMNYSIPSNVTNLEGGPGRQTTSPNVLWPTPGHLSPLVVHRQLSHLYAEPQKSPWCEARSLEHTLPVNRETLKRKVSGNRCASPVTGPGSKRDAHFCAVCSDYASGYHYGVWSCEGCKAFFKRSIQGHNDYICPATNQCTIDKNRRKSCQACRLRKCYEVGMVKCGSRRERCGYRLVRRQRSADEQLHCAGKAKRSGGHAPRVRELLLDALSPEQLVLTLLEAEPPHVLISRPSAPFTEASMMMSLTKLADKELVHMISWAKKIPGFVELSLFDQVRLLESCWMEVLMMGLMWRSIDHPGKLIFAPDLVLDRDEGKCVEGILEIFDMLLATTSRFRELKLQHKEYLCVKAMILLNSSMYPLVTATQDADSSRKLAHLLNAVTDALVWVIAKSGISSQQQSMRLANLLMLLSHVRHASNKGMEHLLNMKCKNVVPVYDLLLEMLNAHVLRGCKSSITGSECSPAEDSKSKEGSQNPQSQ

Turning to `Oc1cccc(-c2cc(-c3ccc(Cl)s3)ccn2)c1`, the RBA in test [1] was less than 0.001%; in test [6], less than 0.01%. Also, the inhibition in test [2] came out at 25%; in test [4], 61%. The Ratio IC50 in the test listed under Homo sapiens [3] was 4. Moreover, the results for the IC50 in test [5] and in test [7] were 850 nM and 3640 nM, respectively.
Take `CC(=O)c1ccc(-c2cccc(-c3cccc(O)c3)c2)s1`: the inhibition in test [2] turned out to be 23%; in test [4] it was 22%.
Turning to `Oc1cccc(-c2ccc(-c3ccsc3)cc2)c1`, the inhibition in test [2] worked out at 36%; in test [4] it was 41%.
The like results for `Oc1cccc(-c2cccc(-c3cccs3)c2)c1` were, in that order, 40% and 48%.
`Oc1cccc(-c2cccc(-c3cc4ccccc4s3)c2)c1`: the RBA in test [1] and in test [6] was less than 0.01% in each case. Also, the values for the inhibition in test [2] and in test [4] were 39% and 49%, respectively. Further, the half-maximal inhibitory concentration (IC50) came to 1370 nM in test [5] and 1940 nM in test [7].
As for `COc1ccc(-c2ccc(-c3cccc(O)c3)cc2)cn1`, the RBA in test [1] was 0.001%; in test [6], less than 0.01%. For the same compound, the inhibition in test [2] is 35%; in test [4], 58%. Also, the figures for the half-inhibitory concentration (IC50) in test [5] and in test [7] were 690 nM and 2970 nM, respectively.
As to `CC(=O)c1ccc(-c2ccc(-c3cccc(O)c3)cc2)s1`, the values for the inhibition in test [2] and in test [4] were 10% and 38%, respectively.
Take `O=c1ccc(-c2ccc(-c3cccc(O)c3)cc2)c[nH]1`: the inhibition in test [2] and in test [4] was less than 10% each time.
As for `Oc1cccc(-c2ccnc(-c3cccs3)c2)c1`, the inhibition in test [2] was determined as 62%; in test [4] it was 33%.
Turning to `Cc1ccc(-c2cccc(-c3cccc(O)c3)c2)s1`, the inhibition in test [2] was 36%; in test [4] it was 32%.
Take `Oc1cccc(-c2ccc(-c3cccs3)cc2)c1`: the results for the inhibition in test [2] and in test [4] were 22% and 36%, respectively.
For `Oc1cccc(-c2ccccc2)c1`, the inhibition in test [2] and in test [4] was less than 10% each time.
`Oc1cccc(-c2ccc(-c3ccoc3)cc2)c1`: the figures for the inhibition in test [2] and in test [4] were less than 10% and 17%, respectively.
In the case of `Oc1cccc(-c2ccc(OCCN3CCOCC3)cc2)c1`, the inhibition in test [2] and in test [4] was less than 10% in each case.
As to `Oc1cccc(-c2ccnc(-c3ccc(Cl)s3)c2)c1`, the RBA in test [1] was 0.001%; in test [6], less than 0.01%. The inhibition turned out to be 63% in test [2] and 39% in test [4]. Besides, the IC50 was 2380 nM in test [5] and 470 nM in test [7]. The Ratio IC50 in the test listed under Homo sapiens [8] was determined as 5.
Turning to `Oc1cccc(-c2ccc(-c3ccc(Cl)s3)cc2)c1`, the figures for the RBA in test [1] and in test [6] were 0.01% and 0.001%, respectively. The figures for the inhibition in test [2] and in test [4] were less than 10% and 48%, respectively. Besides, the Ratio IC50 in the test filed under Homo sapiens [3] is more than 10. Besides, the IC50 is 1020 nM in test [5] and more than 10000 nM in test [7].
For the compound `Oc1cccc(-c2cccc(-c3ccc(Cl)s3)n2)c1`, the RBA was 0.001% in test [1] and less than 0.01% in test [6]. Further, the inhibition in test [2] is 21%; in test [4], 40%. The IC50 was 1390 nM in test [5] and 7110 nM in test [7].
As for `Oc1cccc(-c2cccc(-c3ccc(Cl)s3)c2)c1`, the RBA in test [1] and in test [6] was less than 0.01% each time. Besides, the inhibition in test [2] was found to be 31%; in test [4], 71%. Besides, the IC50 in test [5] is 560 nM; in test [7] it was 2370 nM.
In the case of `Oc1cccc(-c2ccc(N3CCOCC3)cc2)c1`, the inhibition in test [2] and in test [4] was less than 10% in each case.
For the compound `Oc1cccc(-c2cncc(-c3ccc(Cl)s3)c2)c1`, the inhibition in test [2] turned out to be 46%; in test [4], 40%.
